Reference: ChEMBL document CHEMBL5126625, “Discovery of AZD4831, a Mechanism-Based Irreversible Inhibitor of Myeloperoxidase, As a Potential Treatment for Heart Failure with Preserved Ejection Fraction” (J Med Chem, 2022)
Values after ≈ are worked out from the molar mass of the structure shown.

Legend:
Myeloperoxidase [1] = biological target: T1, Myeloperoxidase (Homo sapiens, UniProt P05164); experiment: Inhibition of MPO (unknown origin) measured after 15 mins in presence of H2O2 by chemiluminescence assay
T1 sequence (P05164 whole entry): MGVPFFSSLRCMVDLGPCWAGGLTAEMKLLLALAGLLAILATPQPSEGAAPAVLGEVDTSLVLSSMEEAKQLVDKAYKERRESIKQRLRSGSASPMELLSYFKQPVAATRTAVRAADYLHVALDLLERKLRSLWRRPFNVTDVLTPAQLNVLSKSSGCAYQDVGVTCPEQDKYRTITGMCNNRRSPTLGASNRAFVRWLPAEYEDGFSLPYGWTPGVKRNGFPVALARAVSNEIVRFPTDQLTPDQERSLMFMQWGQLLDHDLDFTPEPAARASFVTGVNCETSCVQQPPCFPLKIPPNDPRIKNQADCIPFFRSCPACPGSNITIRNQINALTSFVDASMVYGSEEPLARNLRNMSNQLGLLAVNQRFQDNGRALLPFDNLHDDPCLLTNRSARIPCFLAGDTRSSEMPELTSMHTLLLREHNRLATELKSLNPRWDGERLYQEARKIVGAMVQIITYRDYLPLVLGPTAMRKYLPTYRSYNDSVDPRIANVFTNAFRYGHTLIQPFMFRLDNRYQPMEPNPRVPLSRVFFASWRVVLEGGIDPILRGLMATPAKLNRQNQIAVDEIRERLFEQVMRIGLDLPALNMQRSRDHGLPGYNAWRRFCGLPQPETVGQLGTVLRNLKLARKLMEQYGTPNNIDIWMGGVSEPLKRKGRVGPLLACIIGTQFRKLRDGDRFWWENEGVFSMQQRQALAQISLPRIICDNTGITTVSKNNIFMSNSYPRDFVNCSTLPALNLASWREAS

Myeloperoxidase [2] = biological target: T1, Myeloperoxidase; experiment: Inhibition of MPO in human HL-60 cells measured after 15 mins in presence of H2O2 by chemiluminescence assay; type: cell-based
Thyroid peroxidase = biological target: T2, Thyroid peroxidase (Homo sapiens, UniProt P07202); experiment: Inhibition of human recombinant TPO (1 to 839 residues) expressed in baculovirus-infected insect cells measured after 15 mins in presence of H2O2 by chemiluminescence assay
T2 sequence (P07202 whole entry): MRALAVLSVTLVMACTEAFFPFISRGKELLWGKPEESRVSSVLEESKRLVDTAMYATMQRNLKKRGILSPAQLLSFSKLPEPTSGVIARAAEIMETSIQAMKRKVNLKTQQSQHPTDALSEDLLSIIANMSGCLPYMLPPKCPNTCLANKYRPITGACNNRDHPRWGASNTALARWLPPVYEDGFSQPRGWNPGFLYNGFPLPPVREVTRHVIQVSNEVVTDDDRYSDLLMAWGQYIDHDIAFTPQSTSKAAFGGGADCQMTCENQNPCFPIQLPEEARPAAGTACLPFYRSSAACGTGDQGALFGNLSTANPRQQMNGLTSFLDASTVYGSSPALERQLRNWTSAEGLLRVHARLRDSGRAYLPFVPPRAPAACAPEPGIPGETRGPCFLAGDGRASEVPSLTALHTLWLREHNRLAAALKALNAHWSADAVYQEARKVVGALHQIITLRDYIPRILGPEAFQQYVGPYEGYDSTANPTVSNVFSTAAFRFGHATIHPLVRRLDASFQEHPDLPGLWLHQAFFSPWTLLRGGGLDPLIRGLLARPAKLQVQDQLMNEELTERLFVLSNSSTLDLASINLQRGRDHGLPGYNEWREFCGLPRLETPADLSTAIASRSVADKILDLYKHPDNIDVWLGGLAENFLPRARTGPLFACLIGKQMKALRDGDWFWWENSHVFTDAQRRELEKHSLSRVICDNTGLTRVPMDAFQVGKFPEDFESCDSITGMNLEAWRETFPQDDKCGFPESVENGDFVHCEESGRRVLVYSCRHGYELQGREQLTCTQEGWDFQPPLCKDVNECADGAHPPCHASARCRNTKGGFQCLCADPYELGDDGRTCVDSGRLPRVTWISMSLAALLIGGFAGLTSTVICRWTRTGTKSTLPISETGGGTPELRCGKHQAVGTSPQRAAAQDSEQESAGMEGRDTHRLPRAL
In short: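 IC50 determined against purified enzyme in an in vitro chemiluminescent assay.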

[3] = Lipophilicity, log D of the compound; conditions: octanol/water
[4] = Apparent permeability of the compound across apical to basolateral side in human Caco-2 cells at 10 uM by LC-MS/MS analysis
physchem = conditions: phosphate buffer, pH 7.4
[5] = Drug uptake in human liver microsomes assessed as covalent binding at 10 uM incubated for 60 mins by LC/MS analysis; type: ADME, Microsome; conditions: 1 h
In short: (§1)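 Human liver microsomes incubated with the [14C]-labelled compound to measure covalent binding to microsomal protein.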

[6] = Drug uptake in human liver microsomes assessed as covalent binding at 10 uM incubated for 60 mins in presence of NADPH by LC/MS analysis; type: ADME, Microsome; conditions: 1 h; in short: as §1
[7] = Drug uptake in heat-inactivated human liver microsomes assessed as covalent binding at 10 uM incubated for 60 mins by LC/MS analysis; type: ADME, Microsome; conditions: 1 h; in short: as §1
[8] = Drug uptake in human liver microsomes assessed as covalent binding at 10 uM incubated for 60 mins in presence of formaldehyde by LC/MS analysis; type: ADME, Microsome; conditions: 1 h
In short: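 Covalent binding of the [14C]-labelled compound in human liver microsome incubations with 5 mM formaldehyde added.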

[9] = Drug uptake in human hepatocytes assessed as covalent binding measured per mg protein; type: ADME, cell-based, Hepatocyte
In short: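 [14C]-labelled compound incubated with human hepatocytes; covalently bound radioactivity expressed as pmol per mg protein.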

[10] = Oral bioavailability in Wistar Han rat measured up to 24 hrs by LC-MS/MS analysis; type: ADME, organism-based; conditions: in vivo
[11] = Oral bioavailability in Beagle dog measured up to 24 hrs by LC-MS/MS analysis; type: ADME, organism-based, Canis lupus familiaris; conditions: in vivo
[12] = biological target: Voltage-gated inwardly rectifying potassium channel KCNH2 (Homo sapiens, UniProt Q12809)
Cytochrome P450 3A4 = Cytochrome P450 3A4 (Homo sapiens, UniProt P08684)
Cytochrome P450 2C9 = Cytochrome P450 2C9 (Homo sapiens, UniProt P11712); experiment: Inhibition of human recombinant CYP2C9 using coumarin as substrate preincubated with enzyme for 10 mins followed by NADPH addition and measured after 20 to 50 mins by fluorescence based method
Cytochrome P450 2D6 = Cytochrome P450 2D6 (Homo sapiens, UniProt P10635); experiment: Inhibition of CYP2D6 (unknown origin) using coumarin as substrate preincubated with enzyme for 10 mins followed by NADPH addition and measured after 20 to 50 mins by fluorescence based method
Cytochrome P450 1A2 = biological target: T3, Cytochrome P450 1A2 (Homo sapiens, UniProt P05177); experiment: Inhibition of human recombinant CYP1A2 using coumarin as substrate preincubated with enzyme for 10 mins followed by NADPH addition and measured after 20 to 50 mins by fluorescence based method
T3 sequence (P05177 whole entry): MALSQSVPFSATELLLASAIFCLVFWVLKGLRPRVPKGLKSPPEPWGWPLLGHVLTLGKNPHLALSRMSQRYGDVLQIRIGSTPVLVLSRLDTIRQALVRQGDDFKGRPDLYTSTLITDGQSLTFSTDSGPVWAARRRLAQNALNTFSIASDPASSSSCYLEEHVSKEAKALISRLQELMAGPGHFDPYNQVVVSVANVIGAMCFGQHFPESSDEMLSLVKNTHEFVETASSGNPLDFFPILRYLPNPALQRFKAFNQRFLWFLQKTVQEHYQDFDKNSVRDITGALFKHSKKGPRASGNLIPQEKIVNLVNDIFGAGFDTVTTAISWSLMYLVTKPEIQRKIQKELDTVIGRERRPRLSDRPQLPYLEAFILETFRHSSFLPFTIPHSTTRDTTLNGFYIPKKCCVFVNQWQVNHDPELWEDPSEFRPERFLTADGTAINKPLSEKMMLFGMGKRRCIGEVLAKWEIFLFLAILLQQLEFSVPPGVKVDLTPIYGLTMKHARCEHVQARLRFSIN

Cytochrome P450 2C19 = Cytochrome P450 2C19 (Homo sapiens, UniProt P33261); experiment: Inhibition of human recombinant CYP2C19 using coumarin as substrate preincubated with enzyme for 10 mins followed by NADPH addition and measured after 20 to 50 mins by fluorescence based method
Myeloperoxidase [13] = biological target: T1, Myeloperoxidase; experiment: Displacement of benzhydroxamic acid from native state MPO (unknown origin) by 1D NMR reporter assay

Sequence of Voltage-gated inwardly rectifying potassium channel KCNH2 (Q12809 whole entry): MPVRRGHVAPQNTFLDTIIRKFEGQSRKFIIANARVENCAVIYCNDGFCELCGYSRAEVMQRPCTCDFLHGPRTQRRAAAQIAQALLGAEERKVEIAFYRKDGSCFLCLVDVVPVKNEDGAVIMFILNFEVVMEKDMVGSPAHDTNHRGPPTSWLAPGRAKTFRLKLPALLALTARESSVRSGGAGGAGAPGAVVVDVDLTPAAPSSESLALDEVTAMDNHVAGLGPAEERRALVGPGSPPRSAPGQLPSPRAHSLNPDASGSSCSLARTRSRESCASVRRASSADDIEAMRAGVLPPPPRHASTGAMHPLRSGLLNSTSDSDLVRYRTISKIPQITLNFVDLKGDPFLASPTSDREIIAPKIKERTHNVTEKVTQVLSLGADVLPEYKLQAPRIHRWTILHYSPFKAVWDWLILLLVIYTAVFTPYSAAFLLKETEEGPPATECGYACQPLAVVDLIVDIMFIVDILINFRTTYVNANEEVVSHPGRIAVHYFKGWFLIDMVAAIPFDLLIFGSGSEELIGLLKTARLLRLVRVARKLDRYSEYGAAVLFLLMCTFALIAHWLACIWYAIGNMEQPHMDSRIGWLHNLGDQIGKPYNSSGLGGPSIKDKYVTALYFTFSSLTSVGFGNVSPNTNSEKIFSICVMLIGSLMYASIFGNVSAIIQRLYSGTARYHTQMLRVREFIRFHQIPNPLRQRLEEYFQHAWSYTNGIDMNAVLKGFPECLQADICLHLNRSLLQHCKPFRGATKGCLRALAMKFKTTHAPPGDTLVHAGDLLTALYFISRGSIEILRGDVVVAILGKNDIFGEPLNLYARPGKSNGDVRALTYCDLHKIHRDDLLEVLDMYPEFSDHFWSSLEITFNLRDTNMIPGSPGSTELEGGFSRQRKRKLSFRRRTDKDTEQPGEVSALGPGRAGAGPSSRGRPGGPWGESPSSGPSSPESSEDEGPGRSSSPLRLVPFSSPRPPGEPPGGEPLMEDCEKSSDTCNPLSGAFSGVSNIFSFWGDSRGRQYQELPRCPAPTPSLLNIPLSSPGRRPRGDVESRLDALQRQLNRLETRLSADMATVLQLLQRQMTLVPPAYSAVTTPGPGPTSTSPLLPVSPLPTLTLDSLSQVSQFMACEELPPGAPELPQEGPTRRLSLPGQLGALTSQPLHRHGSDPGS
Sequence of Cytochrome P450 3A4 (P08684 whole entry): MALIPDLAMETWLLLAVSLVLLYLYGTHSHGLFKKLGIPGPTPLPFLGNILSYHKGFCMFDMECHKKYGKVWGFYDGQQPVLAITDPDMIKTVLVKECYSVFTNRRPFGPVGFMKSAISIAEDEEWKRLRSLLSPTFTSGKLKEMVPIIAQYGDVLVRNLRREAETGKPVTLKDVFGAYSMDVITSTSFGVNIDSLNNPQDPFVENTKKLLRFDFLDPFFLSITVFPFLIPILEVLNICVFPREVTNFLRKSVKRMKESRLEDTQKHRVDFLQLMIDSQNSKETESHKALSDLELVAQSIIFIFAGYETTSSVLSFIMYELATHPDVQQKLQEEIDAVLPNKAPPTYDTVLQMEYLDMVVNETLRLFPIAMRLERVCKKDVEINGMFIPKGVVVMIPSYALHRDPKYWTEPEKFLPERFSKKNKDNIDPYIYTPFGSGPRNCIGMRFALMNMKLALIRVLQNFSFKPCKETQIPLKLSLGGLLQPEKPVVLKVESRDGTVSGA
Sequence of Cytochrome P450 2D6 (P10635 whole entry): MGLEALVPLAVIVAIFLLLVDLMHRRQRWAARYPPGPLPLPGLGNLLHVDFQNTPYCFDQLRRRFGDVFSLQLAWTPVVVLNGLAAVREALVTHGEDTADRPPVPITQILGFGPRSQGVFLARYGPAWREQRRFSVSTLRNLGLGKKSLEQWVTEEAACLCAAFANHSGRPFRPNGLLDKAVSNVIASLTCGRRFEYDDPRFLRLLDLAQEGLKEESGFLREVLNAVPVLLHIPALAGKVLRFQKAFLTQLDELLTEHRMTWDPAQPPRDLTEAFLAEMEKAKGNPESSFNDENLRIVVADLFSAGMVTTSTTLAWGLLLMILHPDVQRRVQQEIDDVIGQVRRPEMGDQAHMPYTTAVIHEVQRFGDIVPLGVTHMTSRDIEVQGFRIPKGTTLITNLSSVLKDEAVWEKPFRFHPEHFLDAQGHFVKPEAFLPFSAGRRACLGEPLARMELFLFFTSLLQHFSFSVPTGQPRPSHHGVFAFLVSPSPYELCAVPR
Sequence of Cytochrome P450 2C19 (P33261 whole entry): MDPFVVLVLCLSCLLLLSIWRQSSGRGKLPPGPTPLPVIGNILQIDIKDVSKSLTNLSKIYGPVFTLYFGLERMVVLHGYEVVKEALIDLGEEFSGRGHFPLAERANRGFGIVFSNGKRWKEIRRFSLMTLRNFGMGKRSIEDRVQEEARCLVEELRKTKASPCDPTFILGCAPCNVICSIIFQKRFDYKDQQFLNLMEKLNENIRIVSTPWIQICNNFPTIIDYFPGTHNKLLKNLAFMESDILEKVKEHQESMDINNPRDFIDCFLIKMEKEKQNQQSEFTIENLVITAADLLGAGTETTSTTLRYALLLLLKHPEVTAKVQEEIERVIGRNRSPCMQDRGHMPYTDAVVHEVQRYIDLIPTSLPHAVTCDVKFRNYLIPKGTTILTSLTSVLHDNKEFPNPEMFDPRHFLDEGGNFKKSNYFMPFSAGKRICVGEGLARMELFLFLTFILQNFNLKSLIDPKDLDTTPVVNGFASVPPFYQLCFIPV
Sequence of Cytochrome P450 2C9 (P11712 whole entry): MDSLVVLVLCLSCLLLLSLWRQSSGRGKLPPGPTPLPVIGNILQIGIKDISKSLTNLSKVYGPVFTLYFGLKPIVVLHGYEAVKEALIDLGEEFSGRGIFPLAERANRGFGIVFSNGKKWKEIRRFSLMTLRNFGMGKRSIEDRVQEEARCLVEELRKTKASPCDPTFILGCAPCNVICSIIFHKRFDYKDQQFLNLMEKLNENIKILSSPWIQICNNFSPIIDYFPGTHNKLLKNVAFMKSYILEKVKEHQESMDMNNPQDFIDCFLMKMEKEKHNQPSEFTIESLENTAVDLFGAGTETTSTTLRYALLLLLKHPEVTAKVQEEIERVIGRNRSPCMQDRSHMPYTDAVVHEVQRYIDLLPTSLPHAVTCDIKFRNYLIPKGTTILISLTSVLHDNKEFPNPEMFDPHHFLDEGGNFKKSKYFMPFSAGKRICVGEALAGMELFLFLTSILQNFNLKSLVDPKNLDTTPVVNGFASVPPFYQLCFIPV

SMILES	IC50 (Myeloperoxidase [1])	IC50 (Myeloperoxidase [2])	IC50 (Thyroid peroxidase)	logD [3]	Papp A→B at 10 µM [4]	solubility thermodynamic at 18 h (physchem)	further results
CC(C)NCc1ccccc1Cn1c(=S)[nH]c(=O)c2[nH]ccc21	30.9 nM	13000 nM	8100 nM	0.9	12 ×10⁻⁶ cm/s	140 µM (≈ 46 µg/mL)	–
CN[C@H](C)c1cc(Cl)ccc1Cn1c(=S)[nH]c(=O)c2[nH]ccc21 (racemic)	12.7 nM	4600 nM	1100 nM	1.5	19 ×10⁻⁶ cm/s	190 µM (≈ 66.3 µg/mL)	–
O=c1[nH]c(=S)n(Cc2ccccc2CN2CCC2)c2cc[nH]c12	15.1 nM	6600 nM	1500 nM	1	19 ×10⁻⁶ cm/s	930 µM (≈ 304 µg/mL)	–
O=c1[nH]c(=S)n(Cc2ccc(F)cc2)c2nc[nH]c12	–	–	590 nM	–	–	–	–
NCc1cc(Cl)ccc1Cn1c2cc[nH]c2c(=O)[nH][14c]1=S	–	–	–	–	–	–	Drug uptake [5]: Active; Drug uptake [6]: Active; Drug uptake [7]: Active; Drug uptake [8]: Active; Drug uptake [9]: 95 pmol
CNCc1c(Cl)cccc1Cn1c(=S)[nH]c(=O)c2[nH]ccc21	39.3 nM	9400 nM	4200 nM	1.3	19 ×10⁻⁶ cm/s	150 µM (≈ 50.2 µg/mL)	–
CNCc1cc(Cl)ccc1Cn1c(=S)[nH]c(=O)c2[nH]ccc21	15.9 nM	6600 nM	2100 nM	1.3	17 ×10⁻⁶ cm/s	160 µM (≈ 53.6 µg/mL)	bioavailability [10]: 60%; bioavailability [11]: 72%; IC50 [12]: 10000 nM; IC50 (Cytochrome P450 3A4): > 30000 nM
NCc1cc(Cl)ccc1Cn1c(=S)[nH]c(=O)c2[nH]ccc21	–	–	1300 nM	1.2	6 ×10⁻⁶ cm/s	42 µM (≈ 13.5 µg/mL)	IC50 (Cytochrome P450 2C9): > 30000 nM; IC50 (Cytochrome P450 2D6): > 30000 nM; IC50 (Cytochrome P450 1A2): > 30000 nM; IC50 (Cytochrome P450 2C19): > 30000 nM; bioavailability [10]: 68%; bioavailability [11]: 45%; IC50 [12]: > 40000 nM; IC50 (Cytochrome P450 3A4): 19000 nM
NC(c1ccccc1)c1ccccc1Cn1c(=S)[nH]c(=O)c2[nH]ccc21 (centres undefined)	–	–	1390 nM	1.7	18 ×10⁻⁶ cm/s	8.3 µM (≈ 3.01 µg/mL)	–
O=c1[nH]c(=S)n(C[C@H]2CCCO2)c2nc[nH]c12	279 nM	29000 nM	2400 nM	–	–	–	Kd (Myeloperoxidase [13]): 63100 nM
COc1ccc(Cl)cc1-c1cc(=O)[nH]c(=S)n1CC(N)=O [PF-06282999]	–	–	990 nM	–	–	–	–
C[C@@H](N)c1cc(Cl)ccc1Cn1c(=S)[nH]c(=O)c2[nH]cnc21	–	–	770 nM	–	–	–	–
CC(=O)NCc1cc(Cl)ccc1Cn1c(=S)[nH]c(=O)c2[nH]ccc21	140 nM	16000 nM	1400 nM	2	11 ×10⁻⁶ cm/s	3.3 µM (≈ 1.2 µg/mL)	–
CNCc1ccc(Cl)cc1Cn1c(=S)[nH]c(=O)c2[nH]ccc21	27.1 nM	6100 nM	1900 nM	1.1	9.6 ×10⁻⁶ cm/s	210 µM (≈ 70.3 µg/mL)	–
C[C@H](N)c1cc(Cl)ccc1Cn1c(=S)[nH]c(=O)c2[nH]ccc21	–	–	1100 nM	1.4	10 ×10⁻⁶ cm/s	850 µM (≈ 285 µg/mL)	–
CC(C)NCc1ccccc1Cn1c(=S)[nH]c(=O)c2[nH]cnc21	38.6 nM	80000 nM	4200 nM	0.3	0.89 ×10⁻⁶ cm/s	18 µM (≈ 5.93 µg/mL)	–
